According to ChEMBL document CHEMBL5705889, “Novel mutant-selective EGFR kinase inhibitors against EGFR T790M” (Nature, 2009):
The source made the active and inactive calls. The rule behind the calls is not given here.

Key:
HCC827 = test: cells; format: functional, cell-based; details: Homo sapiens, HCC827, 72 h
NCI-H3255 = test: Antiproliferative activity against human NCI-H3255 cells harboring EGFR L858R mutant assessed as inhibition of cell growth incubated for 72 hrs by MTS assay; format: functional, cell-based; details: NCI-H3255, 72 h
cells [1] = format: functional, cell-based; details: Homo sapiens, HCC827 Gefitinib-resistant (GR) cell, 72 h
Calu-3 = test: cells; format: functional, cell-based; details: Homo sapiens, Calu-3, 72 h
cells [2] = format: functional, cell-based; details: Homo sapiens, NCI-H1781, 72 h
BaF3 [3] = test: cells; format: functional, cell-based; details: Mus musculus, BaF3, 72 h
BaF3 [4] = test: cells; format: functional, cell-based; details: Mus musculus, BaF3, 72 h; remark: listed apart in the source
BaF3 [5] = test: cells; format: functional, cell-based; details: Mus musculus, BaF3, 72 h; remark: listed apart in the source
BaF3 [6] = test: cells; format: functional, cell-based; details: Mus musculus, BaF3, 72 h; remark: listed apart in the source
BaF3 [7] = test: cells; format: functional, cell-based; details: Mus musculus, BaF3, 72 h; remark: listed apart in the source
[8] = biological target: Mitogen-activated protein kinase; ERK1/ERK2 (Homo sapiens) (UniProt P27361+P28482); test: Inhibition of ERK1/2 phosphorylation in human PC9 Gefitinib-resistant (GR) cells at 0.01 to 1 uM incubated for 16 hrs by immunoblot analysis; format: cell-based; details: PC9 Gefitinib-resistant (GR) cell, dose 0.01-1 µM
Sequence of Mitogen-activated protein kinase; ERK1/ERK2 (Homo sapiens) (P27361 whole entry, looked up): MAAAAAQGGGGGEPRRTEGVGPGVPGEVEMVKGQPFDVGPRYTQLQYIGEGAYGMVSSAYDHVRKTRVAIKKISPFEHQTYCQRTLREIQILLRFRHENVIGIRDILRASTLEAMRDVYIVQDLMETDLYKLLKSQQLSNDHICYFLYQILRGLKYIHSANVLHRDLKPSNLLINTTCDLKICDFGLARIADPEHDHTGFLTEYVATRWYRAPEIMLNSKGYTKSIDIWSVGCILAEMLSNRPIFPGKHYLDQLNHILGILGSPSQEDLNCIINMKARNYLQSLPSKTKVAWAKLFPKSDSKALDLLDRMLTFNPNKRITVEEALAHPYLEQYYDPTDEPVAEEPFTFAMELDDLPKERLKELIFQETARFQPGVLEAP
Sequence of Mitogen-activated protein kinase; ERK1/ERK2 (Homo sapiens) (P28482 whole entry, looked up): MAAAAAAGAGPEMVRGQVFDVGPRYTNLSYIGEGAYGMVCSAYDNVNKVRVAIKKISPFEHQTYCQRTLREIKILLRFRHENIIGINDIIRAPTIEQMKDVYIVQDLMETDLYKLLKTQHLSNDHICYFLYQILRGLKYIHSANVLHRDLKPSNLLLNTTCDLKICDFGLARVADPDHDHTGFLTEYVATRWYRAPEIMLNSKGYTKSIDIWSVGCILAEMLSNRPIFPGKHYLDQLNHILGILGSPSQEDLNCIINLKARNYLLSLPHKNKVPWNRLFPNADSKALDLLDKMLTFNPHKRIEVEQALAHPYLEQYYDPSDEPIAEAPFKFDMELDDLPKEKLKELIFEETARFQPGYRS

[9] = biological target: Epidermal growth factor receptor (Homo sapiens, UniProt P00533); test: Inhibition of EGFR phosphorylation in human NCI-H1975 cells at 0.01 to 1 uM incubated for 16 hrs by immunoblot analysis; format: cell-based; details: dose 0.01-1 µM
Sequence of Epidermal growth factor receptor (P00533 whole entry): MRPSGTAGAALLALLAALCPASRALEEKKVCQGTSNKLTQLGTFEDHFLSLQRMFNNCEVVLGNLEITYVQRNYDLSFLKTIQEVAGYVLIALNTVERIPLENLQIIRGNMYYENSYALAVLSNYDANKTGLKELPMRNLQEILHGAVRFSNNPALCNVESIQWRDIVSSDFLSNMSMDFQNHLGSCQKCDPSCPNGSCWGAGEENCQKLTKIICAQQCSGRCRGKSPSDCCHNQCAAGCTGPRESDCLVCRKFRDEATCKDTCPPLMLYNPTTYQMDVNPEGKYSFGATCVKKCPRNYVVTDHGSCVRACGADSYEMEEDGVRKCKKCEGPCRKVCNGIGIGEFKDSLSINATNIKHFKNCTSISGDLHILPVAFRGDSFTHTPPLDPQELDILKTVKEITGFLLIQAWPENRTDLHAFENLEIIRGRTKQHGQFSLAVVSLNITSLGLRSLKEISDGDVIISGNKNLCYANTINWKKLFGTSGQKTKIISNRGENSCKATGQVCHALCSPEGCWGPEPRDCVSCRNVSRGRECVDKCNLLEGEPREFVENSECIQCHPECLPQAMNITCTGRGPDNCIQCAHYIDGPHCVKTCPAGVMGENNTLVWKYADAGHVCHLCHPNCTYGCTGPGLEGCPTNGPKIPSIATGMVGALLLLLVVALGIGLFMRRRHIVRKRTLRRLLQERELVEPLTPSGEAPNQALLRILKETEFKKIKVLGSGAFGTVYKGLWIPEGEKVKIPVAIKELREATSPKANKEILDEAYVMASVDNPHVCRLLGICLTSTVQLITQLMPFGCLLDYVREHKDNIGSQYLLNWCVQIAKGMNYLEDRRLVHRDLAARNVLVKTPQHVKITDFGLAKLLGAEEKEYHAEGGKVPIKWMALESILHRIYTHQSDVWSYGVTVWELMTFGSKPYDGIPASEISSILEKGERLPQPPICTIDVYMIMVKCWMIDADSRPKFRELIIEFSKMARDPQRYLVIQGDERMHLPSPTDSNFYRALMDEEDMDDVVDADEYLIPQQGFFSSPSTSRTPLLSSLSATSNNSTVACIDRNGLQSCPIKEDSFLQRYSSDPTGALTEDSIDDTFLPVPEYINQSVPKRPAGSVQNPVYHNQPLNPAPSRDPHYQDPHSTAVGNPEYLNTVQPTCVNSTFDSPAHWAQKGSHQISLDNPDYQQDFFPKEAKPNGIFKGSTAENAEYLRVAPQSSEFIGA

[10] = biological target: NUAK family SNF1-like kinase 1 (Homo sapiens, UniProt O60285); test: Binding affinity to ARK5 (unknown origin) assessed as dissociation constant
Sequence of NUAK family SNF1-like kinase 1 (O60285 whole entry): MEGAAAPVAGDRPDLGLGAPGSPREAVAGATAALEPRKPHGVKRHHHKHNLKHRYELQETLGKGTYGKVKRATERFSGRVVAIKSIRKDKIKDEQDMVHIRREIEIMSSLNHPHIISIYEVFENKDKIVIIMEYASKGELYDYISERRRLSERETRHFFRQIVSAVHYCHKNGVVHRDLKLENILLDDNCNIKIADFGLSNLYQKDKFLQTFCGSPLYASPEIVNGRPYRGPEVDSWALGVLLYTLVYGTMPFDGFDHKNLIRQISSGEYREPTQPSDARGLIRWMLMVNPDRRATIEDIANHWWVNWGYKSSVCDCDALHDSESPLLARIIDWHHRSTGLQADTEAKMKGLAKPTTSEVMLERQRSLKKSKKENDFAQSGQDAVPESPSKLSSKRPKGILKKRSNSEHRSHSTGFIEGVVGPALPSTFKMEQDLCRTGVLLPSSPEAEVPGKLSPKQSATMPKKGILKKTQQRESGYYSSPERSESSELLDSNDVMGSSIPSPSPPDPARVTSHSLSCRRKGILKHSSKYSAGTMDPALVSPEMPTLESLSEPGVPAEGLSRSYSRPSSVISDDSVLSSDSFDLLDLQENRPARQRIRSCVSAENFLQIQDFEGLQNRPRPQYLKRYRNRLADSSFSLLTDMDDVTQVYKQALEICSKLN

[11] = biological target: Tyrosine-protein kinase Blk (Homo sapiens, UniProt P51451); test: Binding affinity to BLK (unknown origin) assessed as dissociation constant
[12] = biological target: Tyrosine-protein kinase BTK (Homo sapiens, UniProt Q06187); test: Binding affinity to BTK (unknown origin) assessed as dissociation constant
Sequence of Tyrosine-protein kinase BTK (Q06187 whole entry): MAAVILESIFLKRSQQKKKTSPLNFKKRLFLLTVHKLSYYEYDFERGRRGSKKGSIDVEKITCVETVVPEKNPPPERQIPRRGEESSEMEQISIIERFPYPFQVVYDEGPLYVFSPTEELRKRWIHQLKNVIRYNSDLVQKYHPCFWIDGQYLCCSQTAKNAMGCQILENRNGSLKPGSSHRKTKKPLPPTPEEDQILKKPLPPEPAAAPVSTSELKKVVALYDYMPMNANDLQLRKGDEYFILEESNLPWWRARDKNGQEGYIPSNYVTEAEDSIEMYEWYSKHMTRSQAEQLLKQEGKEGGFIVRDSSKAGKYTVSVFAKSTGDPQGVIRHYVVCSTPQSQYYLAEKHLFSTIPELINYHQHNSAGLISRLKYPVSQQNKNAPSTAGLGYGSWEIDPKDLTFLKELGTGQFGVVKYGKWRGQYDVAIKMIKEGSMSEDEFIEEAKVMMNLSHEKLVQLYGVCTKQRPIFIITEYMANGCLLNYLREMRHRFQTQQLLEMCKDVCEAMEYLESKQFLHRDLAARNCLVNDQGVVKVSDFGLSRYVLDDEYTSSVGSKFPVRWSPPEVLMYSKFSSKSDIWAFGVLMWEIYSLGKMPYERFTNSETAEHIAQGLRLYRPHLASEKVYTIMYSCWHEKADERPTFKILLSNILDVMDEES

[13] = biological target: Receptor-type tyrosine-protein kinase FLT3 (Homo sapiens, UniProt P36888, D835Y); test: Binding affinity to FLT3 D835Y mutant (unknown origin) assessed as dissociation constant
[14] = biological target: Serine/threonine-protein kinase PLK4 (Homo sapiens, UniProt O00444); test: Binding affinity to PLK4 (unknown origin) assessed as dissociation constant
Sequence of Serine/threonine-protein kinase PLK4 (O00444 whole entry): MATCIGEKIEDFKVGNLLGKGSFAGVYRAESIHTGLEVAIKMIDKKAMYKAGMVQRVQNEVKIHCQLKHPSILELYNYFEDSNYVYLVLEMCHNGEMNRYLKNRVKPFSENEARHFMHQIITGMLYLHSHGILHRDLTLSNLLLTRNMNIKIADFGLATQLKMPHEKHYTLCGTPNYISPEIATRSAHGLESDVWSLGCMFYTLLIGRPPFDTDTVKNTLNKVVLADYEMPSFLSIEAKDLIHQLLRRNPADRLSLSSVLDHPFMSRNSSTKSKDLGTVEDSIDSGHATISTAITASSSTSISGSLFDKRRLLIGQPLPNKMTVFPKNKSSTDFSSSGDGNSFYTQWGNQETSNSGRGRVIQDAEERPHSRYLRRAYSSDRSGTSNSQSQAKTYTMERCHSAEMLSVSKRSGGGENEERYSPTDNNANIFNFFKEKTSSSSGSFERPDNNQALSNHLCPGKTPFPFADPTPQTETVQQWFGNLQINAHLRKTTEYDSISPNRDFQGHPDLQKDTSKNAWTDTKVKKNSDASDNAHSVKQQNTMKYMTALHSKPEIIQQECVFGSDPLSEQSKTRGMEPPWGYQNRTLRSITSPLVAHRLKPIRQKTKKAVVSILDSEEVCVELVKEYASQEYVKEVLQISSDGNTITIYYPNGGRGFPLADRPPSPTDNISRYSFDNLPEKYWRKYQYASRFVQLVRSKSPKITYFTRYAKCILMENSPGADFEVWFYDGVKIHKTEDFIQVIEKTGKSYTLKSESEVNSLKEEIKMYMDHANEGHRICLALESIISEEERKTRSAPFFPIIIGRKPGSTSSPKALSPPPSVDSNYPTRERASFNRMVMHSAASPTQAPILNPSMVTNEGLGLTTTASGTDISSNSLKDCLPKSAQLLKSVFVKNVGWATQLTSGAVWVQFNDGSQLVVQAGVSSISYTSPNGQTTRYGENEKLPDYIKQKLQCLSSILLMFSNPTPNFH

[15] = biological target: Cytoplasmic tyrosine-protein kinase BMX (Homo sapiens) (UniProt P51813); test: Binding affinity to BMX (unknown origin)
Sequence of Cytoplasmic tyrosine-protein kinase BMX (Homo sapiens) (P51813 whole entry, the tested form may be a part): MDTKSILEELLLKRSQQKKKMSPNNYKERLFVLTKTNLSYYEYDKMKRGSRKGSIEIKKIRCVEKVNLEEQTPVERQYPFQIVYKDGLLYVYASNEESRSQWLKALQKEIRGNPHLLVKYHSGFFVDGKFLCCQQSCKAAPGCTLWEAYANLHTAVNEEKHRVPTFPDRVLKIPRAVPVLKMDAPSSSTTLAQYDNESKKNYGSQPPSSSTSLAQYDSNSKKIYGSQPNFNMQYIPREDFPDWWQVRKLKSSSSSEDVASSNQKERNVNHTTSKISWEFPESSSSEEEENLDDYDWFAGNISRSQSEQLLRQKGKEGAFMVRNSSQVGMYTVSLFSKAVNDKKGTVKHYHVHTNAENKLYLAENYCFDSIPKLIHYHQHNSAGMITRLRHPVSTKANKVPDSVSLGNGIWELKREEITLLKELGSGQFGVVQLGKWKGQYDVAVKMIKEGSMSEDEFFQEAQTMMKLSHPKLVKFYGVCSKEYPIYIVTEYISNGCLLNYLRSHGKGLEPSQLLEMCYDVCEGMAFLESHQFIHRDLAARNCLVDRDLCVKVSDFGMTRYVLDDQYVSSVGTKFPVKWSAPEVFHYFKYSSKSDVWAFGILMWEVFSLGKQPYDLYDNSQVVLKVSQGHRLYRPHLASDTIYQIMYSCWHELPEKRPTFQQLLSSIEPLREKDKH

[16] = biological target: Tyrosine-protein kinase JAK2 (Homo sapiens, UniProt O60674); test: Inhibition of TEL fused JAK2 (unknown origin) transformed in mouse BaF3 cells; format: cell-based
[17] = Clearance in mouse at 1 mg/kg, iv administered as single dose; format: ADME, organism-based; details: in vivo
[18] = Volume of distribution at steady state in mouse at 1 mg/kg, iv administered as single dose; format: ADME, organism-based; details: in vivo, read-out: Vdss
[19] = Cmax in mouse at 10 mg/kg, po administered as single dose; format: ADME, organism-based; details: in vivo
[20] = MRT in mouse at 10 mg/kg, po administered as single dose; format: ADME, organism-based; details: in vivo
[21] = Drug concentration in mouse plasma at 1 mg/kg, iv administered as single dose and measured after 0.08 hrs; format: ADME, organism-based
[22] = Drug concentration in mouse plasma at 1 mg/kg, iv administered as single dose and measured after 0.25 hrs; format: ADME, organism-based
[23] = Drug concentration in mouse plasma at 1 mg/kg, iv administered as single dose and measured after 0.5 hrs; format: ADME, organism-based
[24] = Drug concentration in mouse plasma at 1 mg/kg, iv administered as single dose and measured after 4 hrs; format: ADME, organism-based
[25] = Drug concentration in mouse plasma at 1 mg/kg, iv administered as single dose and measured after 8 hrs; format: ADME, organism-based
[26] = Drug concentration in mouse plasma at 10 mg/kg, po administered as single dose and measured after 1 hrs; format: ADME, organism-based
[27] = Drug concentration in mouse plasma at 10 mg/kg, po administered as single dose and measured after 6 hrs; format: ADME, organism-based
[28] = Drug concentration in mouse plasma at 10 mg/kg, po administered as single dose and measured after 24 hrs; format: ADME, organism-based
[29] = Toxicity in mouse harboring EGFR del E746_A750/T790M mutant assessed as effect on serum creatine level at 25 mg/kg administered via gavage for 2 weeks; format: organism-based; details: in vivo, po, 336 h
Procedure, shortened: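 Inducible bitransgenic tumor mice gavaged daily, 25 mg/kg, vehicle NMP (10% 1-methyl-2-pyrrolidinone, 90% PEG-300), compared against vehicle-treated mice; weight, serum creatine and total white blood cell count monitored during the study.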

Mus musculus [30] = test: In vivo inhibition of ERK1/2 phosphorylation in transgenic mouse harboring EGFR del E746_A750/T790M mutant at 2.5 to 25 mg/kg administered as two doses separated by 16 hours by immunoblot analysis; format: functional, organism-based; details: dose 2.5-25 mg/kg
Procedure, shortened: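 Transgenic mice gavaged with compound in 10% 1-methyl-2-pyrrolidinone:90% PEG-300 vehicle; phosphorylation assessed in tissue by immunoblotting per standard protocols.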

Mus musculus [31] = test: In vivo antitumor activity in transgenic mouse harboring EGFR delE746_A750/T790M mutant assessed as decrease in Ki67 positive cells at 25 mg/kg administered via gavage for 2 weeks by immunohistochemical analysis; format: functional, organism-based
Procedure, shortened: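 Transgenic EGFR T790M mutant mice were given daily gavage at 25mg/kg in 10% 1-methyl-2-pyrrolidinone:90% PEG-300 vehicle, alongside vehicle-alone controls. Tumor tissue was immunostained by standard protocols, and TUNEL-positive and Ki67-positive cells were counted.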

Mus musculus [32] = test: Invivo antitumor activity in transgenic mouse harboring EGFR del19/T790M mutant assessed as reduction in nodule remnants in tumor at 25 mg/kg administered via gavage for 2 weeks by H&E staining based analysis; format: functional, organism-based
Procedure, shortened: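 EGFR-TL (L858R/T790M) or exon19 deletion-T790M (TD) inducible bitransgenic mice dosed by oral gavage daily at 25 mg/kg; vehicle 10% 1-methyl-2-pyrrolidinone:90% PEG-300. Tumors followed by MRI; lung histology by standard protocols.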

BaF3 [33] = test: Prevention of EGFR T790M mutant development in mouse BaF3 cells harboring L858R mutant assessed as reduction in resistant clones with T790M mutant at 0.001 to 1 uM; format: functional, cell-based; details: dose 0.001-1 µM
Procedure, shortened: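 Ba/F3 cells with EGFR L858R or delE746_A750 mutagenized with N-ethyl-N-nitrosourea, then expanded in 100 nM or 1 μM inhibitor; resistant clones isolated and characterized for EGFR T790M.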

PC-9 = test: Prevention of EGFR T790M mutant development in human PC-9 cells harboring delE746_A750 mutant assessed as reduction in resistant cells with T790M mutant at 1 uM; format: functional, cell-based

C=CC(=O)Nc1cccc(Oc2nc(Nc3ccc(N4CCN(C)CC4)cc3OC)ncc2Cl)c1
IC50 (HCC827): 5 nM
IC50 (NCI-H3255): 89 nM
IC50 (cells [1]): > 3.3 µM
IC50 (Calu-3): 1960 nM
IC50 (cells [2]): 1510 nM
IC50 (BaF3 [3]): 3 nM
IC50 (BaF3 [4]): 2 nM
IC50 (BaF3 [5]): > 3.3 µM
IC50 (BaF3 [6]): 1860 nM
IC50 (BaF3 [7]): 619 nM
inhibition [8]: Active
inhibition [9]: Active
Kd [10]: 91 nM
Kd [11]: 220 nM
Kd [12]: 36 nM
Kd [13]: 33 nM
Kd [14]: 100 nM
Activity [15]: inactive
IC50 [16]: 3.76 µM
clearance [17]: 17.1 mL/min/kg
Vd [18]: 1.54 L/kg
Cmax [19]: 429 ng/mL
MRT [20]: 3.98 h
concentration at 0.08 h [21]: 1130 ng/mL
concentration at 0.25 h [22]: 627 ng/mL
concentration at 0.5 h [23]: 451 ng/mL
concentration at 4 h [24]: 49.1 ng/mL
concentration at 8 h [25]: 8 ng/mL
concentration at 1 h [26]: 340 ng/mL
concentration at 6 h [27]: 140 ng/mL
concentration at 24 h [28]: 0.82 ng/mL
Activity [29]: Non-Toxic
inhibition (Mus musculus [30]): Active
Activity (Mus musculus [31]): Active
Activity (Mus musculus [32]): Active
Activity (BaF3 [33]): Active
Activity (PC-9): Active
